Test results from ChEMBL document CHEMBL2029259, “Design, synthesis, and biological evaluation of novel conformationally constrained inhibitors targeting epidermal growth factor receptor threonine⁷⁹⁰ → methionine⁷⁹⁰ mutant” (J Med Chem, 2012).
Calls of active or inactive are those of the source. The calls are words filed in the database; no cut-off is given here.

Key:
[1] = target: T1, Epidermal growth factor receptor (Homo sapiens, UniProt P00533); experiment: Inhibition of EGFR after 1.5 hr by FRET assay
[2] = target: T2, Epidermal growth factor receptor (Homo sapiens, UniProt P00533, T790M); experiment: Inhibition of EGFR T790M mutant after 1.5 hr by FRET assay; assay type: protein assay
[3] = target: T3, Epidermal growth factor receptor (Homo sapiens, UniProt P00533, L858R); experiment: Inhibition of EGFR L858R mutant after 1.5 hr by FRET assay; assay type: protein assay
[4] = target: T4, Epidermal growth factor receptor (Homo sapiens, UniProt P00533, L861Q); experiment: Inhibition of EGFR L861Q mutant after 1.5 hr by FRET assay; assay type: protein assay
[5] = target: T5, Epidermal growth factor receptor (Homo sapiens, UniProt P00533, L858R/T790M); experiment: Inhibition of EGFR L858R/T790M mutant after 1.5 hr by FRET assay; assay type: protein assay
[6] = target: T1, Epidermal growth factor receptor; experiment: Binding affinity to EGFR
[7] = target: T2, Epidermal growth factor receptor; experiment: Binding affinity to EGFR T790M mutant
[8] = target: T3, Epidermal growth factor receptor; experiment: Binding affinity to EGFR L858R mutant
[9] = target: T4, Epidermal growth factor receptor; experiment: Binding affinity to EGFR L861Q mutant
[10] = target: T5, Epidermal growth factor receptor; experiment: Binding affinity to EGFR L858R/T790M mutant
[11] = target: Tyrosine-protein kinase Blk (Homo sapiens) (UniProt P51451); experiment: Binding affinity to BLK at 100 nM
[12] = target: Tyrosine-protein kinase BTK (Homo sapiens) (UniProt Q06187); experiment: Binding affinity to BTK at 100 nM
[13] = target: Receptor tyrosine-protein kinase erbB-2 (Homo sapiens) (UniProt P04626); experiment: Binding affinity to ErbB2 at 100 nM
[14] = target: Receptor tyrosine-protein kinase erbB-4 (Homo sapiens) (UniProt Q15303); experiment: Binding affinity to ErbB4 at 100 nM
[15] = target: Cyclin-G-associated kinase (Homo sapiens) (UniProt O14976); experiment: Binding affinity to GAK at 100 nM
[16] = target: Tyrosine-protein kinase TXK (Homo sapiens) (UniProt P42681); experiment: Binding affinity to TXK at 100 nM
A549 = experiment: Antiproliferative activity against human A549 cells expressing wild type EGFR coexpressing k-Ras mutant after 72 hrs by MTS assay; conditions: A549, 72 h
[17] = Antiproliferative activity against human HL7702 cells expressing wilt type EGFR after 72 hrs by MTS assay; conditions: L02, 72 h
HCC827 [18] = experiment: Induction of Cell cycle arrest in human HCC827 cells harboring EGFR del E746-A750 mutant assessed as G1 phase cells after 24 hrs by flow cytometry assay; assay type: functional, cell-based
In short: (§1)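 Cells in six-well plates serum-starved 24 h to synchronize in G0−G1, then treated at indicated concentrations for 24 h. Lightly trypsinized and cell-cycle distribution analysed by flow cytometry.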

NCI-H1975 [19] = experiment: Induction of Cell cycle arrest in human NCI-H1975 cells harboring EGFR L858R/T790M mutant assessed as G1 phase cells after 24 hrs by flow cytometry assay; assay type: functional, cell-based; in short: as §1
NCI-H1975 [20] = experiment: Antiproliferative activity against human NCI-H1975 cells harboring EGFR L858R/T790M mutant assessed as inhibition of colony formation after 9 days by crystal violet staining; assay type: functional, cell-based
In short: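 H1975 cells seeded at 500 cells per 6-cm dish and grown 24 h, then treated at 0.1 to 10 nM. Medium with compound replaced every 3 days. After 9 days, fixed with 4% formaldehyde and stained with 0.2% crystal violet.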

[21] = Cytotoxicity against human HLF1 cells after 72 hrs by MTS assay; assay type: cell-based; conditions: hlf1, 72 h
In short: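 MTS proliferation read-out at 490 nm after 72 h exposure, cell number set to give absorbance 1.3−2.2. Six concentrations, 0.1 nM to 10 μM, at least six parallels each, repeated at least four times. IC50 from nonlinear sigmoidal dose−response fit.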

NCI-H1975 [22] = experiment: Antitumor activity against human NCI-H1975 cells xenografted in SCID mouse at 10 mg/kg, po administered qd for 14 days relative to control; assay type: functional, organism-based; set-up: dose 10 mg/kg
In short: (§2)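 Six-week-old SCID mice inoculated s.c. in the right flank with H1975 cells (2 × 10⁶/mouse). At mean tumour volume 380−420 mm³ (10−12 days), randomized n = 6/group. Oral dosing daily for 14 days, 0.1 mL/20 g, vehicle as control. Tumours measured every other day by caliper, volume = W²(L/2). Body weight monitored. Significance p < 0.05 versus vehicle.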

NCI-H1975 [23] = experiment: Antitumor activity against human NCI-H1975 cells xenografted in SCID mouse at 30 mg/kg, po administered qd for 14 days relative to control; assay type: functional, organism-based; set-up: dose 30 mg/kg; in short: as §2
[24] = Toxicity in SCID mouse assessed as mortality at 10 mg/kg, po administered qd for 14 days relative to control; assay type: organism-based; set-up: dose 10 mg/kg, route oral; conditions: in vivo, read-out: Activity
In short: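 Six-week-old SCID mice bearing subcutaneous H1975 NSCLC xenografts (2 × 10⁶ cells, right flank) were randomized at 380−420 mm³ average tumour volume (10−12 days post implantation), n = 6/group. They were dosed orally once daily for 14 days with vehicle or compound (10 or 30 mg/kg; 0.1 mL/20 g body weight). Mortality and body weight were tracked during treatment against vehicle controls.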

Mus musculus = experiment: Toxicity in SCID mouse assessed as weight loss at 10 mg/kg, po administered qd for 14 days relative to control; assay type: organism-based; set-up: dose 10 mg/kg, route oral; conditions: in vivo, 336 h; in short: as §2
HCC827 [25] = experiment: Induction of apoptosis in human HCC827 cells harboring EGFR del E746-A750 mutant after 48 hrs by flow cytometry assay
NCI-H1975 [26] = experiment: Induction of apoptosis in human NCI-H1975 cells harboring EGFR L858R/T790M mutant after 48 hrs by flow cytometry assay

T4 sequence (P00533 25-1210 L861Q limits assumed): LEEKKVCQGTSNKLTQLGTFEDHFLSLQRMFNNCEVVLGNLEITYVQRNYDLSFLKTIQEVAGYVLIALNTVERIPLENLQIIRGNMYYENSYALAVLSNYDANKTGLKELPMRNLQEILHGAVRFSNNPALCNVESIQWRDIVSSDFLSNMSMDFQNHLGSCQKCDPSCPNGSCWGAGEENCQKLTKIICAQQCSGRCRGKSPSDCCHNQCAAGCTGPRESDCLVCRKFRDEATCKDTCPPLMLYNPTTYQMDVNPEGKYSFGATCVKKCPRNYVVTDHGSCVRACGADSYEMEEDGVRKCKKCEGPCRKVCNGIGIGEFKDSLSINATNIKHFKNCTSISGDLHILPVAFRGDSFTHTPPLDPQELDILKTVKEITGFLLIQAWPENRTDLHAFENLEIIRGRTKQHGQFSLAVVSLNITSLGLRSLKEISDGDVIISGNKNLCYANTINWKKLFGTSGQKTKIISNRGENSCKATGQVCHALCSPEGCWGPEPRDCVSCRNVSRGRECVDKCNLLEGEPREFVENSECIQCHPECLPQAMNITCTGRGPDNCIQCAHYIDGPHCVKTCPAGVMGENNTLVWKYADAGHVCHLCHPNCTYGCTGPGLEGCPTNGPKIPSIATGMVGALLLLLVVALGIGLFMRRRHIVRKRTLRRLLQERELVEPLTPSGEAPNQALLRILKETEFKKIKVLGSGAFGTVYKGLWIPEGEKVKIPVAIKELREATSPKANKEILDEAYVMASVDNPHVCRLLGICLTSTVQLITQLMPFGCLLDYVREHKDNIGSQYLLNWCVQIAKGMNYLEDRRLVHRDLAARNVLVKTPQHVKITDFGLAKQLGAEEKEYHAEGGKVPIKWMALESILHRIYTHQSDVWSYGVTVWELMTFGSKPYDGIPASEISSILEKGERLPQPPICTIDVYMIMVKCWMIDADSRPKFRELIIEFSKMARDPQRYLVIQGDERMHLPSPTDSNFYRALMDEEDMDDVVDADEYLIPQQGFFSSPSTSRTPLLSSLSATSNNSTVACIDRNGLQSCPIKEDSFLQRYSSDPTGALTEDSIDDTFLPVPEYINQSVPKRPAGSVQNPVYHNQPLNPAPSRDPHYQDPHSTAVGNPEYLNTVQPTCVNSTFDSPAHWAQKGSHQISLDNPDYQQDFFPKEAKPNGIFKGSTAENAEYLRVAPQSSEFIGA
T5 sequence (P00533 25-1210 T790M/L858R limits assumed): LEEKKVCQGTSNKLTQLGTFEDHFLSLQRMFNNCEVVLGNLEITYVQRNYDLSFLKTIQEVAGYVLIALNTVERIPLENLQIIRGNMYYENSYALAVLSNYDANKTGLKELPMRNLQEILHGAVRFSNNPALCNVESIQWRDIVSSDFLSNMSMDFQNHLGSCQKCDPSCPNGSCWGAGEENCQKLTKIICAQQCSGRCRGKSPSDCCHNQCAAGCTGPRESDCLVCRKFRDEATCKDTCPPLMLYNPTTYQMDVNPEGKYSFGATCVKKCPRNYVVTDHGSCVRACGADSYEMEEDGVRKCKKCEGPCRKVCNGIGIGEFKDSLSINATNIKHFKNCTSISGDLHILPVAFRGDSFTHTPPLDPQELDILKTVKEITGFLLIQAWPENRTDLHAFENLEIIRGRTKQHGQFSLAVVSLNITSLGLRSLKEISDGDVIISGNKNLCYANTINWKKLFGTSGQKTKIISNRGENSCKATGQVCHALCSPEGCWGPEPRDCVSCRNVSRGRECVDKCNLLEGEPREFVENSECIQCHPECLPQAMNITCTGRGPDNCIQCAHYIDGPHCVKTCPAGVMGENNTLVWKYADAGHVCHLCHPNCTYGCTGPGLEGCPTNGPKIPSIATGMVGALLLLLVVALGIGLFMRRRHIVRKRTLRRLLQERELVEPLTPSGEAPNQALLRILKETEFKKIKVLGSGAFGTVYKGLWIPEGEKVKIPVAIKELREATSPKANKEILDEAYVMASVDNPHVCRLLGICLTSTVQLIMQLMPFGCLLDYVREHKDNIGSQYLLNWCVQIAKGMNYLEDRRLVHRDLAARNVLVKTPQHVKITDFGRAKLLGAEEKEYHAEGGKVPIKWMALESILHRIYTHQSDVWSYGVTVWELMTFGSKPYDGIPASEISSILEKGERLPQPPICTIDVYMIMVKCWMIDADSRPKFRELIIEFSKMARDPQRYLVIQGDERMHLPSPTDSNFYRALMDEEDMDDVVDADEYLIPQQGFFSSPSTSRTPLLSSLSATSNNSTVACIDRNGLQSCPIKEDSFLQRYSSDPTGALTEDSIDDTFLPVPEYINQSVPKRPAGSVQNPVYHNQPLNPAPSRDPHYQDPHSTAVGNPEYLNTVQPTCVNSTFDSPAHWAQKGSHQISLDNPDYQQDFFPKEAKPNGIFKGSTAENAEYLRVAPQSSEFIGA
T3 sequence (P00533 25-1210 L858R limits assumed): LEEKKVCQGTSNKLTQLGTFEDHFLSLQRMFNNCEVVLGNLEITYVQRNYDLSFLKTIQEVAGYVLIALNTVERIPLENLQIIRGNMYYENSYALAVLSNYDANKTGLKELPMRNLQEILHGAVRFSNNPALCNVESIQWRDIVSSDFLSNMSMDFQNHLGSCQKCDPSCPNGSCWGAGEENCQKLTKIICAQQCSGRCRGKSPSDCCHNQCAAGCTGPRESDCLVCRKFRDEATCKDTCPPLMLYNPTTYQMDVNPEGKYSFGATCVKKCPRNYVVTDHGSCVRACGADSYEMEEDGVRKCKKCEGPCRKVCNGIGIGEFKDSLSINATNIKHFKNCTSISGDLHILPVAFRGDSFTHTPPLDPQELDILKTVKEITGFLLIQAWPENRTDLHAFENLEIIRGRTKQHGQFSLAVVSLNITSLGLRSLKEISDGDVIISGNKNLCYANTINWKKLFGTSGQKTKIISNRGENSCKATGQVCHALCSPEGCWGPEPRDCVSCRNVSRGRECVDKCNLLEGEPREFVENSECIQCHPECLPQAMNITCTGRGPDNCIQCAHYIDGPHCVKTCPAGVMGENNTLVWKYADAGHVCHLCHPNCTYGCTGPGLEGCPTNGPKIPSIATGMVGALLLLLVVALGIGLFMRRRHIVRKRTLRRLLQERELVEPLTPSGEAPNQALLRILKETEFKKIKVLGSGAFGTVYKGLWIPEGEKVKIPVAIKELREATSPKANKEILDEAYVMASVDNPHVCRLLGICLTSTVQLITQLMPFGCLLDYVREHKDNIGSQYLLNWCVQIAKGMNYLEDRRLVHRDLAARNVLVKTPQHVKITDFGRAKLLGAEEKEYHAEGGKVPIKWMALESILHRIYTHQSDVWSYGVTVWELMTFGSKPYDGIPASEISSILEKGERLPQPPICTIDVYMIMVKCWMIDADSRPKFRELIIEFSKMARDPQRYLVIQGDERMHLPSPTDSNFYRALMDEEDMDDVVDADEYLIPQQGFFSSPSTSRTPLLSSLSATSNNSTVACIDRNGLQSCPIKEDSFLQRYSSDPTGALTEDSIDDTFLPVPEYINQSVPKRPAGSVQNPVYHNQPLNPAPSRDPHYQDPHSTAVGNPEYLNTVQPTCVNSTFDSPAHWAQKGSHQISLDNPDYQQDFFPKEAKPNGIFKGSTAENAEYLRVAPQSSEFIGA
T2 sequence (P00533 25-1210 T790M limits assumed): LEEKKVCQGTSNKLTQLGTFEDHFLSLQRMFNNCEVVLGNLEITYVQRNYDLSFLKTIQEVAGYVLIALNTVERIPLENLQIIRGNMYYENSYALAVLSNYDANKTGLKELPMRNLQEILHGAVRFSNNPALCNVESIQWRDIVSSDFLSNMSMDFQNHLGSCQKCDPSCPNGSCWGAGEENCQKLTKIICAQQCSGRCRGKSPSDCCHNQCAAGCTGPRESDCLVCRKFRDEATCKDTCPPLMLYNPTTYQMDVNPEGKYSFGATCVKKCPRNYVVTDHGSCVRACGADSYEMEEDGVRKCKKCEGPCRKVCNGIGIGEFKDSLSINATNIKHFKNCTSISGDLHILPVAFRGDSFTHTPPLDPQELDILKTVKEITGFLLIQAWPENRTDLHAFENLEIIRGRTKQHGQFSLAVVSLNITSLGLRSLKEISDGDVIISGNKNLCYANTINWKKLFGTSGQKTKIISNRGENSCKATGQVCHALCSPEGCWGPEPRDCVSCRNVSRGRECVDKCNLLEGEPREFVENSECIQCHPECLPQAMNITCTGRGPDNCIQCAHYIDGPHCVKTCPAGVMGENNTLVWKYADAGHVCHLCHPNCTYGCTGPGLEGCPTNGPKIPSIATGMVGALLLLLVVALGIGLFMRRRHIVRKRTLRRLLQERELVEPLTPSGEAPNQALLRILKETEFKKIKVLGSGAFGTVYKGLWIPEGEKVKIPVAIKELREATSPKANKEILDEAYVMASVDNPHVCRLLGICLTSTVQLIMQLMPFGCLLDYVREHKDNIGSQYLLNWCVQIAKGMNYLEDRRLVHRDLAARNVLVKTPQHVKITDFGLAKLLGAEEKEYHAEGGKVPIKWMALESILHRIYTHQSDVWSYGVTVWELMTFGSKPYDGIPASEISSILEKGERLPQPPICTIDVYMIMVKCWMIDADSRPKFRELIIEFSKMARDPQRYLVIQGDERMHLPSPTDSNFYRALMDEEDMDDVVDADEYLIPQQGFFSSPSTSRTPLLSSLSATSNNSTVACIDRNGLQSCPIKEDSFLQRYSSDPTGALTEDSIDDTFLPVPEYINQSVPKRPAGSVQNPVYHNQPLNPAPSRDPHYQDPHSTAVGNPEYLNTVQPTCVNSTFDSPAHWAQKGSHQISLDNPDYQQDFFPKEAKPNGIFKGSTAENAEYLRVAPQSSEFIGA

## C=CC(=O)Nc1cccc(N2C(=O)N(Cc3ccccc3)Cc3cnc(Nc4ccc(N5CCN(C)CC5)cc4OC)nc32)c1
[1]
  IC50: 0.29 nM
[2]
  IC50: 0.67 nM
[3]
  IC50: 0.38 nM
[4]
  IC50: 0.72 nM
[5]
  IC50: 0.93 nM
[6]
  Kd: 1.2 nM
[7]
  Kd: 0.29 nM
[8]
  Kd: 1.3 nM
[9]
  Kd: 0.68 nM
[10]
  Kd: 0.3 nM
[11]
  Activity: Active
[12]
  Activity: Active
[13]
  Activity: Active
[14]
  Activity: Active
[15]
  Activity: Active
[16]
  Activity: Active
A549
  IC50: 2660 nM
[17]
  IC50: 2390 nM
HCC827 [18]
  Activity: Active
NCI-H1975 [19]
  Activity: Active
NCI-H1975 [20]
  inhibition: Dose-dependent effect
[21]
  Activity: Non-toxic
NCI-H1975 [22]
  Activity: inactive
NCI-H1975 [23]
  Activity: Active
[24]
  mortality at 336 h: < 5%
Mus musculus
  Activity: < 5%
HCC827 [25]
  Activity: Active
NCI-H1975 [26]
  Activity: Active
